How the values were obtained:
Integrin alpha-V/beta-3 = Integrin alpha-V/beta-3 (Homo sapiens, UniProt P05106+P06756); assay: Displacement of [125I]echistatin from human integrin alphaVbeta3; assay type: protein-complex assay
Procedure, shortened: (§1)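 Solid-phase competition binding to αvβ3 and αvβ5 purified from human placenta. Receptors coated overnight at 4 °C (αvβ3 at 500 ng/mL, αvβ5 at 1000 ng/mL) in Tris pH 7.4 buffer with Ca2+, Mg2+ and Mn2+, then blocked with 1% BSA. [125I]echistatin used at 0.05 nM (αvβ3) or 0.1 nM (αvβ5) against test compound from 100 μM to 0.01 nM. Incubation 3 h at room temperature, in triplicate. Nonspecific binding defined with 1 μM unlabeled echistatin. IC50 taken as 50% inhibition of radioligand binding.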

Integrin alpha-V/beta-5 = Integrin alpha-V/beta-5 (Homo sapiens, UniProt P06756+P18084); assay: Displacement of [125I]echistatin from human integrin alphaVbeta5; assay type: protein-complex assay; procedure, shortened: as §1
Integrin alpha-V/beta-5, sequence (P06756 31-889 limits assumed): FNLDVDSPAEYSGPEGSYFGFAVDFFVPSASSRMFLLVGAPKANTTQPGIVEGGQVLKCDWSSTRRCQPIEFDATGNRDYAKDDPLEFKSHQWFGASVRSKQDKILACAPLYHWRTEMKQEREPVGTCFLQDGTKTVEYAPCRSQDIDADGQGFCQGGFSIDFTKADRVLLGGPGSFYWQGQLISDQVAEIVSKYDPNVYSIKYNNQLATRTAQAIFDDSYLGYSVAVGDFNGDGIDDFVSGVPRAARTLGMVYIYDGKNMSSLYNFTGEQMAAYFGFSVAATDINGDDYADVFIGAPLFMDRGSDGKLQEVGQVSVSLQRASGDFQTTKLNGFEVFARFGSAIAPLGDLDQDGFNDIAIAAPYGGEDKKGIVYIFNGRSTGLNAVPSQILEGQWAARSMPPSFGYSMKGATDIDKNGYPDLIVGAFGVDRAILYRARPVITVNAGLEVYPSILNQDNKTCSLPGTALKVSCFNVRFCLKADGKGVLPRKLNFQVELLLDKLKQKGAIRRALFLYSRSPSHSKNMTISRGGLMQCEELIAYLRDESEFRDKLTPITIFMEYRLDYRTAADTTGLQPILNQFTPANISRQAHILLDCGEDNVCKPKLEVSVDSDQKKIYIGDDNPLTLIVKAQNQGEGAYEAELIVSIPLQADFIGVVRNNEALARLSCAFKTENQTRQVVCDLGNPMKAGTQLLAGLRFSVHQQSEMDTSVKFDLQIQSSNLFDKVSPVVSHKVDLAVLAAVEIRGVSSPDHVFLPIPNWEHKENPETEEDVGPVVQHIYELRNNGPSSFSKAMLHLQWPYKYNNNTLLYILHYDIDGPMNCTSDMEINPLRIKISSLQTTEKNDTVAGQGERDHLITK
Integrin alpha-V/beta-5, sequence (P06756 891-1048 limits assumed): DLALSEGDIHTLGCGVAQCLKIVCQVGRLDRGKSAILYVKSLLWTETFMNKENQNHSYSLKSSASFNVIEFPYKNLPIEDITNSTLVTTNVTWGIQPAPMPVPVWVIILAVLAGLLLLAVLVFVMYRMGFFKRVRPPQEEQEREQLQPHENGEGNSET
Integrin alpha-V/beta-5, sequence (P18084 24-799 limits assumed): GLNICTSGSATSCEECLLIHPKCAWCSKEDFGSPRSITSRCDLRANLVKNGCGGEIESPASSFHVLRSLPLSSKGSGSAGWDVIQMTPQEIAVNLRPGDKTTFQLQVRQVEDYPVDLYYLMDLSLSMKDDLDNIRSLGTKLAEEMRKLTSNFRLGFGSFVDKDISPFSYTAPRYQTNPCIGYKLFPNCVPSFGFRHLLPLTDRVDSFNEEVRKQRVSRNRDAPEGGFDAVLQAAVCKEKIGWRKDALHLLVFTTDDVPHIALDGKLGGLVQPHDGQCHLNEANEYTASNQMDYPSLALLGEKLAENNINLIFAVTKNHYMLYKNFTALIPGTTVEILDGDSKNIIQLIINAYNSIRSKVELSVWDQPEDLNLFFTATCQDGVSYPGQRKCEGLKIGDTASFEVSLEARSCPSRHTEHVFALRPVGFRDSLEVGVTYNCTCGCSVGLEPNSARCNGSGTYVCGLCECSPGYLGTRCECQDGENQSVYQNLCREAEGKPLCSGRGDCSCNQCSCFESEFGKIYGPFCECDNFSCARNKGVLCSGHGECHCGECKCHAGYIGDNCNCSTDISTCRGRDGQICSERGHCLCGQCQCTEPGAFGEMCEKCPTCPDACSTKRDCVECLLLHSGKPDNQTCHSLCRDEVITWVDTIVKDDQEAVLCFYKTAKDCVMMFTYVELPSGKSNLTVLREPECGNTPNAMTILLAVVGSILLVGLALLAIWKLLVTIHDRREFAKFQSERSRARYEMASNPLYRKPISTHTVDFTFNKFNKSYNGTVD

Integrin alpha-V/beta-3, sequence (P05106 27-788 limits assumed): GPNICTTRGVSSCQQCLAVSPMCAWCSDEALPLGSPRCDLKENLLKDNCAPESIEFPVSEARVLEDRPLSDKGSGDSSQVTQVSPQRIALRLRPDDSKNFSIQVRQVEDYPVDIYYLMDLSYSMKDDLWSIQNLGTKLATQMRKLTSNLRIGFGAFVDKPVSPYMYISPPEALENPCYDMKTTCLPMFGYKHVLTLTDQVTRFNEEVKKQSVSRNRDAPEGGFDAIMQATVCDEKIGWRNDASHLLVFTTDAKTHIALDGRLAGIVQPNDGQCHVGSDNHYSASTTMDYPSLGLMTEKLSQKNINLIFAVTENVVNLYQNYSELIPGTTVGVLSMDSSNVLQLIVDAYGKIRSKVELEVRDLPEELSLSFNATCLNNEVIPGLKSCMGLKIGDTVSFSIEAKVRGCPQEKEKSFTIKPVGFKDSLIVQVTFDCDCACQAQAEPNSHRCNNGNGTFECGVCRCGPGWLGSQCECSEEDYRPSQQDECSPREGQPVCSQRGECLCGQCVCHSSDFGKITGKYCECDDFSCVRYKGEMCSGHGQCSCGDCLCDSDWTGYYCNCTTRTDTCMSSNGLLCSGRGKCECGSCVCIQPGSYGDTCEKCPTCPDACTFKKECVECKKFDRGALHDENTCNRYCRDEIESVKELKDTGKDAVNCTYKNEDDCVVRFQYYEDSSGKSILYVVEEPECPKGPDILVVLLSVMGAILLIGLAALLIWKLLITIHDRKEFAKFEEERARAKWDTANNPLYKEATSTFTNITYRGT
Integrin alpha-V/beta-3, sequence (P06756 31-889 limits assumed): as the sequence (P06756 31-889 limits assumed) above
Integrin alpha-V/beta-3, sequence (P06756 891-1048 limits assumed): as the sequence (P06756 891-1048 limits assumed) above

Row | IC50 (Integrin alpha-V/beta-3) [µM] | IC50 (Integrin alpha-V/beta-5) [µM] | Compound
1 | > 10 | > 10 | NC(N)=NCCCc1cn(CC(=O)N(CC(=O)O)c2ccccc2)nn1
2 | > 10 | > 10 | N=C(N)NCCc1cn(CC(=O)N(CC(=O)O)c2ccccc2)nn1
3 | > 10 | > 10 | NC(N)=NCc1cn(CC(=O)N(CC(=O)O)c2ccccc2)nn1
4 | > 10 | > 10 | N=C(N)N1CCN(CCc2cn(CC(=O)N(CC(=O)O)c3ccccc3)nn2)CC1
